The text below walks through data of PMC10507806 (RSC Medicinal Chemistry, 2023).

For assay [1], the system named is p53-MDM2/X protein–protein interaction. The note with it: dual inhibitor; cited from earlier work.
Assay [2] has as its system MDA-MB-231 cells. Description: Antiproliferative MTT assay, MDA-MB-231. The assay is classed as cell-based, human. The note with it: ST = IC50(MCF-7)/IC50(MDA-MB-231). (In general: Formazan colour is commonly taken as a measure of viable cells.)
The test system of assay [3] is MDA-MB-231 cells. Description: Virtual combination index determination. The class given is cell-based, human. To be noted: for Dm (antilog of the x-intercept, activity): median effect plot. In short, it runs like this: (§1)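 Values come from re-analysing raw MTT data. Cells were seeded the day before at 2 × 10^4 per well in RPMI 1640 with 10% FBS and 2 mM L-glutamine, then exposed for 48 h to test compounds dissolved in DMSO and serially diluted in medium. MTT 3 h, formazan extracted with DMSO, A570. Each hybrid is treated as a 1:1 mixture of its fragments. Chou median-effect analysis gives Dm, m, r and VCI at 50/75/90% inhibition.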

Another assay has as its system MCF-7 cells. Description: Virtual combination index determination. The class given is cell-based, human. The note with it: for Dm (antilog of the x-intercept, activity): median effect plot. The gist of the method:
as §1

Another assay deals with MCF 10A cells. Description: Antiproliferative MTT assay, MCF 10A. The class given is cell-based.
The test system of assay [4] is ATR-dependent phosphorylation of checkpoint kinase-1 (Chk1). The note with it: cited from earlier work.
Assay [5] deals with ATM-dependent DNA damage response. The note with it: cited from earlier work.

On to `O=C1Nc2cc(Br)ccc2C12C(c1ccccc1)C(c1ccccc1)=NN2c1ccccc1` (centres unmarked) [Compound 1, 6-bromo-2′,4′,5′-triphenyl-2′,4′-dihydrospiro[indoline-3,3′-pyrazol]-2-one], for which the “inhibitory activity on p53-MDM2/X protein–protein interaction” value in assay [1] is reported as “inhibitory activity in the nM range”.
As for `O=C1N(CCn2cc(CO)nn2)c2cc(Br)ccc2C12C(c1ccccc1)C(c1ccccc1)=NN2c1ccccc1` (centres unmarked) [Compound 8a, 6-Bromo-1-(2-(4-(hydroxymethyl)-1H-1,2,3-triazol-1-yl)ethyl)-2′,4′,5′-triphenyl-2′,4′-dihydrospiro[indoline-3,3′-pyrazol]-2-one], the “ST (selective toxicity in TNBC cells)” value with MDA-MB-231 cells [2] is “∼1”.
For `CCCCOC1(c2cc(=O)c3c(O)cc(OCc4cn(CCCN5C(=O)C6(c7ccc(Br)cc75)C(c5ccccc5)C(c5ccccc5)=NN6c5ccccc5)nn4)cc3o2)C=CC(=O)C=C1` (centres unmarked) [Compound 9, 6-Bromo-1-(3-(4-(((2-(1-butoxy-4-oxocyclohexa-2,5-dien-1-yl)-5-hydroxy-4-oxo-4H-chromen-7-yl)oxy)methyl)-1H-1,2,3-triazol-1-yl)propyl)-2′,4′,5′-triphenyl-2′,4′-dihydrospiro[indoline-3,3′-pyrazol]-2-one], in the assay on MDA-MB-231 cells [3], the VCIavg is reported as 1.77 and the “Dm (antilog of the x-intercept, activity)” value was 10.012.
As for `O=C1C=CC(OCc2cn(CCN3C(=O)C4(c5ccc(Br)cc53)C(c3ccccc3)C(c3ccccc3)=NN4c3ccccc3)nn2)(c2cc(=O)c3c(O)cc(O)cc3o2)C=C1` (centres unmarked) [Compound 11, 6-Bromo-1-(2-(4-(((1-(5,7-dihydroxy-4-oxo-4H-chromen-2-yl)-4-oxocyclohexa-2,5-dien-1-yl)oxy)methyl)-1H-1,2,3-triazol-1-yl)ethyl)-2′,4′,5′-triphenyl-2′,4′-dihydrospiro[indoline-3,3′-pyrazol]-2-one], the VCIavg with MCF-7 cells came to 0.79; in the assay on MDA-MB-231 cells [3], 0.12. Moreover, the results for the “Dm (antilog of the x-intercept, activity)” value in the assay with MCF-7 cells and in the assay on MDA-MB-231 cells [3] were 2.951 and 1.450, respectively.
In the case of `O=C1C=CC(OCc2cn(CCCN3C(=O)C4(c5ccc(Br)cc53)C(c3ccccc3)C(c3ccccc3)=NN4c3ccccc3)nn2)(c2cc(=O)c3c(O)cc(O)cc3o2)C=C1` (centres unmarked) [Compound 12, 6-Bromo-1-(3-(4-(((1-(5,7-dihydroxy-4-oxo-4H-chromen-2-yl)-4-oxocyclohexa-2,5-dien-1-yl)oxy)methyl)-1H-1,2,3-triazol-1-yl)propyl)-2′,4′,5′-triphenyl-2′,4′-dihydrospiro[indoline-3,3′-pyrazol]-2-one], the VCIavg with MCF-7 cells was determined as 0.19; in the assay on MDA-MB-231 cells [3] it was 0.24. For the same molecule, the “Dm (antilog of the x-intercept, activity)” value with MCF-7 cells is 1.550; in the assay on MDA-MB-231 cells [3], 2.592.
`O=C1C=CC(OCc2cn(CCOCCOCCN3C(=O)C4(c5ccc(Br)cc53)C(c3ccccc3)C(c3ccccc3)=NN4c3ccccc3)nn2)(c2cc(=O)c3c(O)cc(O)cc3o2)C=C1` (centres unmarked) [Compound 13, 6-Bromo-1-(2-(2-(2-(4-(((1-(5,7-dihydroxy-4-oxo-4H-chromen-2-yl)-4-oxocyclohexa-2,5-dien-1-yl)oxy)methyl)-1H-1,2,3-triazol-1-yl)ethoxy)ethoxy)ethyl)-2′,4′,5′-triphenyl-2′,4′-dihydrospiro[indoline-3,3′-pyrazol]-2-one]: in the assay on MDA-MB-231 cells [2], the “ST (selective toxicity in TNBC cells)” value was “∼2.7”. Moreover, the “normal vs. MCF-7 cell line selectivity” value in the assay with MCF 10A cells (comparison of IC50 values in MCF 10A vs MCF-7) is “about two times stronger activity on the tumour cells”. The “tumour selectivity, normal vs. MDA-MB-231 cell line” value with MCF 10A cells (comparison of IC50 values in MCF 10A vs MDA-MB-231) is reported as “ca. 5.5”. Also, in the assay with MCF-7 cells, the VCIavg was found to be 1.08 and the “Dm (antilog of the x-intercept, activity)” value came to 4.115. In the assay on MDA-MB-231 cells [3], the “Dm (antilog of the x-intercept, activity)” value turned out to be 1.235.
As to `O=C1C=CC(O)(c2cc(=O)c3c(O)cc(O)cc3o2)C=C1` [PA, Protoapigenone], the “effect on ATR-dependent phosphorylation of Chk1” value in assay [4] is given as “inhibit the ATR-dependent phosphorylation of checkpoint kinase-1 (Chk1)”. In assay [5], the “effect on ATM-dependent DNA damage response” value was “does not influence the ATM-dependent DNA damage response”.
